Laboratory results published in ChEMBL document CHEMBL1151458, “Comparative analysis of the bactericidal activities of amphibian peptide analogues against multidrug-resistant nosocomial bacterial strains” (2008).
Active and inactive are the calls of the source. No cut-off for these calls is given here.

Assays:
Enterococcus faecium [1] = assay: Bactericidal activity against Enterococcus faecium isolate 3 with AMP-CIP-CTX-ERY-GEN-LVX-SXT-TEC-VAN resistance phenotype assessed as concentration required for >= 3 log10 CFU/ml reduction in viable bacteria in sodium phosphate buffer at pH 7.4 after 1.5 hrs by liquid microdilution assay; assay type: functional
How it was run: (§1)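 Clinical multidrug-resistant isolates grown to mid-log in tryptone soy broth and stored frozen. Exponential cells resuspended in 10 mM sodium phosphate buffer, pH 7.4, at 1 × 10^7 CFU/ml; 10 μl incubated with graded peptide concentrations in 100 μl at 37°C for 1.5 h. Plated on tryptone soy agar, CFU read after 24 h at 37°C. Peptide stocks in 20% ethanol.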

Acinetobacter baumannii [2] = assay: Bactericidal activity against Acinetobacter baumannii isolate 1 with AMP-AMC-CFZ-CIP-IPM-LVX-PIP-SXT-TET resistance phenotype assessed as concentration required for >= 3 log10 CFU/ml reduction in viable bacteria in sodium phosphate buffer at pH 7.4 after 1.5 hrs by liquid microdilution assay; assay type: functional; how it was run: as §1
[3] = tested on: Stenotrophomonas maltophilia; assay: Bactericidal activity against Stenotrophomonas maltophilia isolate 1 with AMK-CIP-CTX-IPM-MEM-SAM-TZP resistance phenotype assessed as concentration required for >= 3 log10 CFU/ml reduction in viable bacteria in sodium phosphate buffer at pH 7.4 after 1.5 hrs by liquid microdilution assay; assay type: functional; how it was run: as §1
[4] = tested on: Stenotrophomonas maltophilia; assay: Bactericidal activity against Stenotrophomonas maltophilia isolate 2 with AMK-CIP-CTX-IPM-MEM-SAM-TZP resistance phenotype assessed as concentration required for >= 3 log10 CFU/ml reduction in viable bacteria in sodium phosphate buffer at pH 7.4 after 1.5 hrs by liquid microdilution assay; assay type: functional; how it was run: as §1
Acinetobacter baumannii [5] = assay: Bactericidal activity against Acinetobacter baumannii isolate 3 with AMP-AMC-CFZ-CIP-IPM-SXT-TET-TOB resistance phenotype assessed as concentration required for >= 3 log10 CFU/ml reduction in viable bacteria in sodium phosphate buffer at pH 7.4 after 1.5 hrs by liquid microdilution assay; assay type: functional; how it was run: as §1
Pseudomonas aeruginosa [6] = assay: Antimicrobial activity against Pseudomonas aeruginosa isolate 1 with AMP-CFZ-CIP-CTX-CXM-GEN-LVX-SXT-TET resistance phenotype at twofold bactericidal concentration after 10 to 30 mins by time kill assay; assay type: functional, organism-based
How it was run: (§2)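 Time-kill in 10 mM sodium phosphate buffer, pH 7.4: 1 × 10^7 CFU/ml mid-log clinical isolate (10 μl) exposed at 37°C to peptide at the 1.5-h bactericidal concentration or twofold that, in 100 μl. Samples taken from 2 min onward, plated on tryptone soy agar, CFU counted after 24 h at 37°C. Killing taken as ≥3 log10 CFU/ml drop.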

Staphylococcus aureus [7] = assay: Antimicrobial activity against Staphylococcus aureus isolate 1 with AMC-AMP-CIP-ERY-GEN-OXA-RIF resistance phenotype at twofold the bactericidal concentration within 30 mins; assay type: functional, organism-based; how it was run: as §2
Acinetobacter baumannii [8] = assay: Antimicrobial activity against Acinetobacter baumannii isolate 3 with AMP-AMC-CFZ-CIP-IPM-SXT-TET-TOB resistance phenotype assessed as time to kill at bactericidal concentration; assay type: functional; how it was run: as §2
Pseudomonas aeruginosa [9] = assay: Bactericidal activity against Pseudomonas aeruginosa isolate 3 with AMP-CFZ-CTX-CIP-GEN-IPM-LVX-SXT-TET-TOB resistance phenotype assessed as concentration required for >= 3 log10 CFU/ml reduction in viable bacteria in sodium phosphate buffer at pH 7.4 after 1.5 hrs by liquid microdilution assay; assay type: functional; how it was run: as §1
Pseudomonas aeruginosa [10] = assay: Bactericidal activity against Pseudomonas aeruginosa isolate 1 with AMP-CFZ-CIP-CTX-CXM-GEN-LVX-SXT-TET resistance phenotype assessed as concentration required for >= 3 log10 CFU/ml reduction in viable bacteria in 20% heat-inactivated human serum after 1.5 hrs by liquid microdilution assay; assay type: functional
How it was run: (§3)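 The buffer microdilution kill assay (1 × 10^7 CFU/ml mid-log cells, 10 μl in 100 μl, 37°C, 1.5 h, CFU on tryptone soy agar after 24 h) with serum added to 20% or 40% final. Serum was pooled from five healthy donors, clotted at room temperature, spun at 300 × g and heat-inactivated at 56°C for 30 min.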

Enterococcus faecium [11] = assay: Bactericidal activity against Enterococcus faecium isolate 3 with AMP-CIP-CTX-ERY-GEN-LVX-SXT-TEC-VAN resistance phenotype assessed as concentration required for >= 3 log10 CFU/ml reduction in viable bacteria in 20% heat-inactivated human serum after 1.5 hrs by liquid microdilution assay; assay type: functional; how it was run: as §3
Staphylococcus aureus [12] = assay: Bactericidal activity against Staphylococcus aureus isolate 1 with AMC-AMP-CIP-ERY-GEN-OXA-RIF resistance phenotype assessed as concentration required for >= 3 log10 CFU/ml reduction in viable bacteria in 20% heat-inactivated human serum after 1.5 hrs by liquid microdilution assay; assay type: functional; how it was run: as §3
Staphylococcus aureus [13] = assay: Bactericidal activity against Staphylococcus aureus isolate 3 with AMC-AMP-CIP-ERY-GEN-LVX-OXA resistance phenotype assessed as concentration required for >= 3 log10 CFU/ml reduction in viable bacteria in sodium phosphate buffer at pH 7.4 after 1.5 hrs by liquid microdilution assay; assay type: functional; how it was run: as §1
Enterococcus faecium [14] = assay: Antimicrobial activity against Enterococcus faecium isolate 3 with AMP-CIP-CTX-ERY-GEN-LVX-SXT-TEC-VAN resistance phenotype assessed as time to kill at twofold the bactericidal concentration; assay type: functional, organism-based; how it was run: as §2
Pseudomonas aeruginosa [15] = assay: Bactericidal activity against Pseudomonas aeruginosa isolate 1 with AMP-CFZ-CIP-CTX-CXM-GEN-LVX-SXT-TET resistance phenotype assessed as concentration required for >= 3 log10 CFU/ml reduction in viable bacteria in sodium phosphate buffer at pH 7.4 after 1.5 hrs by liquid microdilution assay; assay type: functional; how it was run: as §1
[16] = tested on: Stenotrophomonas maltophilia; assay: Bactericidal activity against Stenotrophomonas maltophilia isolate 4 with AMK-CAZ-CIP-FEP-IPM-SAM-TZP resistance phenotype assessed as concentration required for >= 3 log10 CFU/ml reduction in viable bacteria in sodium phosphate buffer at pH 7.4 after 1.5 hrs by liquid microdilution assay; assay type: functional; how it was run: as §1
Enterococcus faecium [17] = assay: Bactericidal activity against Enterococcus faecium isolate 5 with AMP-AMC-CIP-CLI-ERY-GEN-KAN-LVX-SXT-TEC-VAN resistance phenotype assessed as concentration required for >= 3 log10 CFU/ml reduction in viable bacteria in sodium phosphate buffer at pH 7.4 after 1.5 hrs by liquid microdilution assay; assay type: functional; how it was run: as §1
Acinetobacter baumannii [18] = assay: Bactericidal activity against Acinetobacter baumannii isolate 3 with AMP-AMC-CFZ-CIP-IPM-SXT-TET-TOB resistance phenotype assessed as concentration required for >= 3 log10 CFU/ml reduction in viable bacteria in 20% heat-inactivated human serum after 1.5 hrs by liquid microdilution assay; assay type: functional; how it was run: as §3
Acinetobacter baumannii [19] = assay: Bactericidal activity against Acinetobacter baumannii isolate 2 with AMP-CFZ-CIP-LVX-PIP-SXT resistance phenotype assessed as concentration required for >= 3 log10 CFU/ml reduction in viable bacteria in sodium phosphate buffer at pH 7.4 after 1.5 hrs by liquid microdilution assay; assay type: functional; how it was run: as §1
Pseudomonas aeruginosa [20] = assay: Bactericidal activity against Pseudomonas aeruginosa isolate 2 with AMP-CFZ-CIP-CTX-CXM-GEN-LVX-IPM-MEM-SXT-TET resistance phenotype assessed as concentration required for >= 3 log10 CFU/ml reduction in viable bacteria in sodium phosphate buffer at pH 7.4 after 1.5 hrs by liquid microdilution assay; assay type: functional; how it was run: as §1
Staphylococcus aureus [21] = assay: Bactericidal activity against Staphylococcus aureus isolate 1 with AMC-AMP-CIP-ERY-GEN-OXA-RIF resistance phenotype assessed as concentration required for >= 3 log10 CFU/ml reduction in viable bacteria in sodium phosphate buffer at pH 7.4 after 1.5 hrs by liquid microdilution assay; assay type: functional; how it was run: as §1
Pseudomonas aeruginosa [22] = assay: Antimicrobial activity against Pseudomonas aeruginosa isolate 1 with AMP-CFZ-CIP-CTX-CXM-GEN-LVX-SXT-TET resistance phenotype at bactericidal concentration after 30 mins by time kill assay; assay type: functional, organism-based; how it was run: as §2
[23] = tested on: Stenotrophomonas maltophilia; assay: Bactericidal activity against Stenotrophomonas maltophilia isolate 2 with AMK-CIP-CTX-IPM-MEM-SAM-TZP resistance phenotype assessed as concentration required for >= 3 log10 CFU/ml reduction in viable bacteria in 20% heat-inactivated human serum after 1.5 hrs by liquid microdilution assay; assay type: functional; how it was run: as §3
Staphylococcus aureus [24] = assay: Bactericidal activity against Staphylococcus aureus isolate 2 with AMC-AMP-CIP-ERY-GEN-LVX-OXA-RIF-TET resistance phenotype assessed as concentration required for >= 3 log10 CFU/ml reduction in viable bacteria in sodium phosphate buffer at pH 7.4 after 1.5 hrs by liquid microdilution assay; assay type: functional; how it was run: as §1
Enterococcus faecium [25] = assay: Antimicrobial activity against Enterococcus faecium isolate 3 with AMP-CIP-CTX-ERY-GEN-LVX-SXT-TEC-VAN resistance phenotype assessed as time to kill at bactericidal concentration; assay type: functional; how it was run: as §2
[26] = tested on: Stenotrophomonas maltophilia; assay: Antimicrobial activity against Stenotrophomonas maltophilia isolate 2 with AMK-CIP-CTX-IPM-MEM-SAM-TZP resistance phenotype assessed as assessed as time to kill at twofold bactericidal concentration; assay type: functional; how it was run: as §2
Enterococcus faecium [27] = assay: Bactericidal activity against Enterococcus faecium isolate 6 with AMP-AMC-CLI-CRO-CTX-CIP-ERY-GEN-KAN-LVX-SXT-VAN resistance phenotype assessed as concentration required for >= 3 log10 CFU/ml reduction in viable bacteria in sodium phosphate buffer at pH 7.4 after 1.5 hrs by liquid microdilution assay; assay type: functional; how it was run: as §1

| Substance | Activity (Enterococcus faecium [1]) | Activity (Acinetobacter baumannii [2]) | Activity [3] | Activity [4] | Activity (Acinetobacter baumannii [5]) | Activity (Pseudomonas aeruginosa [6]) | Activity (Staphylococcus aureus [7]) | Time (Acinetobacter baumannii [8]) | Activity (Pseudomonas aeruginosa [9]) | Activity (Pseudomonas aeruginosa [10]) | Activity (Enterococcus faecium [11]) | Activity (Staphylococcus aureus [12]) | Activity (Staphylococcus aureus [13]) | Activity (Enterococcus faecium [14]) | Activity (Pseudomonas aeruginosa [15]) | Activity [16] | Activity (Enterococcus faecium [17]) | Activity (Acinetobacter baumannii [18]) | Activity (Acinetobacter baumannii [19]) | Activity (Pseudomonas aeruginosa [20]) | also measured |
| --- | --- | --- | --- | --- | --- | --- | --- | --- | --- | --- | --- | --- | --- | --- | --- | --- | --- | --- | --- | --- | --- |
| H-IIGPVLGLVGSALGGLLKKI-NH2 [BOMBININ H2] | 4 µM | 8 µM | 4 µM | 4 µM | 8 µM | Active | inactive | 2 min | 8 µM | 128 µM | 64 µM | 64 µM | 8 µM | inactive | 16 µM | 16 µM | 8 µM | 128 µM | 4 µM | 16 µM | Activity (Staphylococcus aureus [21]): 16 µM; Activity (Pseudomonas aeruginosa [22]): inactive; Activity [23]: 128 µM; Activity (Staphylococcus aureus [24]): 16 µM; Time (Enterococcus faecium [25]): 5 min; Time [26]: 2 min; Activity (Enterococcus faecium [27]): 4 µM |
| H-LLPIVGNLLKSLL-NH2 | 12 µM | 24 µM | 24 µM | 3 µM | 6 µM | Active | Active | >=30 min | 48 µM | 192 µM | 48 µM | 96 µM | 12 µM | inactive | 48 µM | 48 µM | 12 µM | 192 µM | 6 µM | 48 µM | Activity (Staphylococcus aureus [21]): 48 µM; Activity (Pseudomonas aeruginosa [22]): inactive; Activity [23]: 192 µM; Activity (Staphylococcus aureus [24]): 48 µM; Time (Enterococcus faecium [25]): 5 min; Time [26]: 2 min; Activity (Enterococcus faecium [27]): 12 µM |
| H-FLPLIGRVLSGIL-NH2 [TEMPORIN A] | 12 µM | 24 µM | 48 µM | 12 µM | 12 µM | Active | inactive | >=30 min | 96 µM | >194 µM | 48 µM | 48 µM | 12 µM | inactive | 48 µM | 96 µM | 12 µM | >193 µM | 12 µM | 48 µM | Activity (Staphylococcus aureus [21]): 12 µM; Activity (Pseudomonas aeruginosa [22]): inactive; Activity [23]: >192 µM; Activity (Staphylococcus aureus [24]): 12 µM; Time (Enterococcus faecium [25]): 5 min; Time [26]: 2 min; Activity (Enterococcus faecium [27]): 12 µM |
